Measurements published in ChEMBL document CHEMBL1139476, “Radioiodinated flavones for in vivo imaging of beta-amyloid plaques in the brain” (J Med Chem, 2005).
One block for each compound: values may come before it.

Experiments:
Liver [1] = assay: Biodistribution in ddY mouse liver at 2 uCi, iv after 60 mins; format: ADME, organism-based; settings: in vivo, 1 h
Summary of the method: (§1)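 Normal mice given the 125I-labelled flavone intravenously; killed at each time point postinjection, organs removed, weighed and counted in a γ counter. Radioactivity expressed as % injected dose per gram tissue; mean (SD) of three to five animals per interval.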

Intestine [2] = assay: Biodistribution in ddY mouse intestine at 2 uCi, iv after 2 mins; format: ADME, organism-based; settings: in vivo; summary of the method: as §1
Stomach [3] = assay: Biodistribution per organ in ddY mouse stomach at 2 uCi, iv after 60 mins; format: ADME, organism-based; settings: in vivo, 1 h
Summary of the method: (§2)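 Normal mice injected intravenously with the 125I-labelled flavone; killed at each time point, stomach removed and counted in a γ counter. Value given as % injected dose per whole organ; mean (SD) of three to five animals per interval.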

Kidney [4] = assay: Biodistribution in ddY mouse kidney at 2 uCi, iv after 2 mins; format: ADME, organism-based; settings: in vivo; summary of the method: as §1
[5] = Partition coefficient, log P at pH 7.4; format: physicochemical; settings: octanol/water
Summary of the method: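 Radioiodinated tracer shaken 3 min at room temperature in 1-octanol and 0.1 M phosphate buffer pH 7.4, centrifuged 5 min. Equal aliquots of each layer counted; ratio of octanol to buffer counts, with octanol layer repartitioned until values were consistent. Triplicate, repeated three times; mean (SD) of three experiments.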

Brain [6] = assay: Biodistribution in ddY mouse brain at 2 uCi, iv after 10 mins; format: ADME, organism-based; settings: in vivo; summary of the method: as §1
Stomach [7] = assay: Biodistribution per organ in ddY mouse stomach at 2 uCi, iv after 10 mins; format: ADME, organism-based; settings: in vivo; summary of the method: as §2
Spleen [8] = assay: Biodistribution in ddY mouse spleen at 2 uCi, iv after 60 mins; format: ADME, organism-based; settings: in vivo, 1 h; summary of the method: as §1
Kidney [9] = assay: Biodistribution in ddY mouse kidney at 2 uCi, iv after 60 mins; format: ADME, organism-based; settings: in vivo, 1 h; summary of the method: as §1
Blood [10] = assay: Biodistribution in ddY mouse blood at 2 uCi, iv after 30 mins; format: ADME, organism-based; settings: in vivo, 0.5 h; summary of the method: as §1
Liver [11] = assay: Biodistribution in ddY mouse liver at 2 uCi, iv after 2 mins; format: ADME, organism-based; settings: in vivo; summary of the method: as §1
Heart [12] = assay: Biodistribution in ddY mouse heart at 2 uCi, iv after 60 mins; format: ADME, organism-based; settings: in vivo, 1 h; summary of the method: as §1
Stomach [13] = assay: Biodistribution per organ in ddY mouse stomach at 2 uCi, iv after 30 mins; format: ADME, organism-based; settings: in vivo, 0.5 h; summary of the method: as §2
Spleen [14] = assay: Biodistribution in ddY mouse spleen at 2 uCi, iv after 2 mins; format: ADME, organism-based; settings: in vivo; summary of the method: as §1
Brain [15] = assay: Biodistribution in ddY mouse brain at 2 uCi, iv after 2 mins; format: ADME, organism-based; settings: in vivo; summary of the method: as §1
Spleen [16] = assay: Biodistribution in ddY mouse spleen at 2 uCi, iv after 10 mins; format: ADME, organism-based; settings: in vivo; summary of the method: as §1
Intestine [17] = assay: Biodistribution in ddY mouse intestine at 2 uCi, iv after 10 mins; format: ADME, organism-based; settings: in vivo; summary of the method: as §1
Intestine [18] = assay: Biodistribution in ddY mouse intestine at 2 uCi, iv after 30 mins; format: ADME, organism-based; settings: in vivo, 0.5 h; summary of the method: as §1
Heart [19] = assay: Biodistribution in ddY mouse heart at 2 uCi, iv after 30 mins; format: ADME, organism-based; settings: in vivo, 0.5 h; summary of the method: as §1
Liver [20] = assay: Biodistribution in ddY mouse liver at 2 uCi, iv after 30 mins; format: ADME, organism-based; settings: in vivo, 0.5 h; summary of the method: as §1
Brain [21] = assay: Biodistribution in ddY mouse brain at 2 uCi, iv after 60 mins; format: ADME, organism-based; settings: in vivo, 1 h; summary of the method: as §1
Kidney [22] = assay: Biodistribution in ddY mouse kidney at 2 uCi, iv after 30 mins; format: ADME, organism-based; settings: in vivo, 0.5 h; summary of the method: as §1
Heart [23] = assay: Biodistribution in ddY mouse heart at 2 uCi, iv after 10 mins; format: ADME, organism-based; settings: in vivo; summary of the method: as §1
Heart [24] = assay: Biodistribution in ddY mouse heart at 2 uCi, iv after 2 mins; format: ADME, organism-based; settings: in vivo; summary of the method: as §1
Blood [25] = assay: Biodistribution in ddY mouse blood at 2 uCi, iv after 10 mins; format: ADME, organism-based; settings: in vivo; summary of the method: as §1
Stomach [26] = assay: Biodistribution per organ in ddY mouse stomach at 2 uCi, iv after 2 mins; format: ADME, organism-based; settings: in vivo; summary of the method: as §2
Intestine [27] = assay: Biodistribution in ddY mouse intestine at 2 uCi, iv after 60 mins; format: ADME, organism-based; settings: in vivo, 1 h; summary of the method: as §1
Brain [28] = assay: Biodistribution in ddY mouse brain at 2 uCi, iv after 30 mins; format: ADME, organism-based; settings: in vivo, 0.5 h; summary of the method: as §1
Liver [29] = assay: Biodistribution in ddY mouse liver at 2 uCi, iv after 10 mins; format: ADME, organism-based; settings: in vivo; summary of the method: as §1
Spleen [30] = assay: Biodistribution in ddY mouse spleen at 2 uCi, iv after 30 mins; format: ADME, organism-based; settings: in vivo, 0.5 h; summary of the method: as §1
Blood [31] = assay: Biodistribution in ddY mouse blood at 2 uCi, iv after 2 mins; format: ADME, organism-based; settings: in vivo; summary of the method: as §1
Blood [32] = assay: Biodistribution in ddY mouse blood at 2 uCi, iv after 60 mins; format: ADME, organism-based; settings: in vivo, 1 h; summary of the method: as §1
Kidney [33] = assay: Biodistribution in ddY mouse kidney at 2 uCi, iv after 10 mins; format: ADME, organism-based; settings: in vivo; summary of the method: as §1
[34] = biological target: T1, Amyloid-beta precursor protein (Homo sapiens, UniProt P05067); assay: Displacement of [125I]6-iodo-4'-dimethyaminofl avone from beta amyloid (1-40) protein aggregates
T1 sequence (P05067 whole entry): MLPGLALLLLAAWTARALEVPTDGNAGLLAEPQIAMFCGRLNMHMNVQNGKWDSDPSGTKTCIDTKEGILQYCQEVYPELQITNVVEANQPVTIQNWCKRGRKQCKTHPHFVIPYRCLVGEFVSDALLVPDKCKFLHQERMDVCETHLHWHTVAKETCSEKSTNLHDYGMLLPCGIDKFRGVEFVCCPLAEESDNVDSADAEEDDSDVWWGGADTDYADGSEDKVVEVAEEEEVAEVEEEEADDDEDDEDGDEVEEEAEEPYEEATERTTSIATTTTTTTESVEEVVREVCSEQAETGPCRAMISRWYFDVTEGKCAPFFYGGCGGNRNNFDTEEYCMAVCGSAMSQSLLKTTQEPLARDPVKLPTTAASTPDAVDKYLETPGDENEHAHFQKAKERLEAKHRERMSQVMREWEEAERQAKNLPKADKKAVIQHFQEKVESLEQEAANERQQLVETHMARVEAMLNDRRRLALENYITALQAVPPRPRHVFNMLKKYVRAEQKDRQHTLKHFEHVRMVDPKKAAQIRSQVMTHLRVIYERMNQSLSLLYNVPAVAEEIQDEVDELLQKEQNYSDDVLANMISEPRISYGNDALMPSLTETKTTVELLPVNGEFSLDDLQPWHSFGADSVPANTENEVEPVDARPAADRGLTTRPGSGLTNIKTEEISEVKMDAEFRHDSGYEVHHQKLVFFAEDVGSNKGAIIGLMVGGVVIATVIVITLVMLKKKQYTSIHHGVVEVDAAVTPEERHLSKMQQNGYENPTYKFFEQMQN

[35] = biological target: T1, Amyloid-beta precursor protein; assay: Displacement of [125I]6-iodo-4'-dimethyaminofl avone from beta amyloid (1-42) protein aggregates

Drug uptake (Liver [1]): 1.88 % ID/g
Drug uptake (Intestine [2]): 3.52 % ID/g
Drug uptake (Stomach [3]): 0.31 % ID/organ
Drug uptake (Kidney [4]): 7.99 % ID/g
logD [5]: 2.41
Drug uptake (Brain [6]): 2.36 % ID/g
Drug uptake (Stomach [7]): 0.45 % ID/organ
Drug uptake (Spleen [8]): 3.67 % ID/g
Drug uptake (Kidney [9]): 1.46 % ID/g
Drug uptake (Blood [10]): 0.4 % ID/g
Drug uptake (Liver [11]): 8.96 % ID/g
Drug uptake (Heart [12]): 0.47 % ID/g
Drug uptake (Stomach [13]): 0.55 % ID/organ
Drug uptake (Spleen [14]): 2.7 % ID/g
Drug uptake (Brain [15]): 4 % ID/g
Drug uptake (Spleen [16]): 1.38 % ID/g
Drug uptake (Intestine [17]): 14.39 % ID/g
Drug uptake (Intestine [18]): 22.51 % ID/g
Drug uptake (Heart [19]): 0.84 % ID/g
Drug uptake (Liver [20]): 3.75 % ID/g
Drug uptake (Brain [21]): 0.17 % ID/g
Drug uptake (Kidney [22]): 4.51 % ID/g
Drug uptake (Heart [23]): 2.25 % ID/g
Drug uptake (Heart [24]): 4.98 % ID/g
Drug uptake (Blood [25]): 1.19 % ID/g
Drug uptake (Stomach [26]): 0.68 % ID/organ
Drug uptake (Intestine [27]): 30.05 % ID/g
Drug uptake (Brain [28]): 0.51 % ID/g
Drug uptake (Liver [29]): 9.01 % ID/g
Drug uptake (Spleen [30]): 0.55 % ID/g
Drug uptake (Blood [31]): 1.87 % ID/g
Drug uptake (Blood [32]): 0.23 % ID/g
Drug uptake (Kidney [33]): 6.3 % ID/g
Compound: COc1ccc(-c2cc(=O)c3cc([125I])ccc3o2)cc1

Drug uptake (Liver [1]): 4.78 % ID/g
Drug uptake (Intestine [2]): 3.12 % ID/g
Drug uptake (Stomach [3]): 0.81 % ID/organ
Drug uptake (Kidney [4]): 14.79 % ID/g
logD [5]: 1.92
Drug uptake (Brain [6]): 1.9 % ID/g
Drug uptake (Stomach [7]): 0.59 % ID/organ
Drug uptake (Spleen [8]): 0.17 % ID/g
Drug uptake (Kidney [9]): 1.66 % ID/g
Drug uptake (Blood [10]): 0.66 % ID/g
Drug uptake (Liver [11]): 9.77 % ID/g
Drug uptake (Heart [12]): 0.12 % ID/g
Drug uptake (Stomach [13]): 1.56 % ID/organ
Drug uptake (Spleen [14]): 3.92 % ID/g
Drug uptake (Brain [15]): 3.31 % ID/g
Drug uptake (Spleen [16]): 1.55 % ID/g
Drug uptake (Intestine [17]): 11.26 % ID/g
Drug uptake (Intestine [18]): 22.01 % ID/g
Drug uptake (Heart [19]): 0.53 % ID/g
Drug uptake (Liver [20]): 6.8 % ID/g
Drug uptake (Brain [21]): 0.08 % ID/g
Drug uptake (Kidney [22]): 6.45 % ID/g
Drug uptake (Heart [23]): 1.6 % ID/g
Drug uptake (Heart [24]): 5.51 % ID/g
Drug uptake (Blood [25]): 1.58 % ID/g
Drug uptake (Stomach [26]): 0.89 % ID/organ
Drug uptake (Intestine [27]): 27.28 % ID/g
Drug uptake (Brain [28]): 0.52 % ID/g
Drug uptake (Liver [29]): 8.24 % ID/g
Drug uptake (Spleen [30]): 0.56 % ID/g
Drug uptake (Blood [31]): 2.77 % ID/g
Drug uptake (Blood [32]): 0.2 % ID/g
Drug uptake (Kidney [33]): 15.11 % ID/g
Compound: O=c1cc(-c2ccc(O)cc2)oc2ccc([125I])cc12

Continued, compound first:

Compound: Nc1c(/N=N/c2ccc(-c3ccc(/N=N/c4cc(S(=O)(=O)O)c5ccccc5c4N)cc3)cc2)cc(S(=O)(=O)O)c2ccccc12 [CONGO RED]
Ki [34]: > 1000 nM
Ki [35]: > 1000 nM

Compound: CNc1ccc(-c2cc(=O)c3cc([125I])ccc3o2)cc1
Drug uptake (Liver [1]): 15.14 % ID/g
Drug uptake (Intestine [2]): 3.1 % ID/g
Drug uptake (Stomach [3]): 1.8 % ID/organ
Drug uptake (Kidney [4]): 8.13 % ID/g
logD [5]: 2.15
Drug uptake (Brain [6]): 3.68 % ID/g
Drug uptake (Stomach [7]): 0.87 % ID/organ
Drug uptake (Spleen [8]): 1.52 % ID/g
Drug uptake (Kidney [9]): 3.05 % ID/g
Drug uptake (Blood [10]): 1.34 % ID/g
Drug uptake (Liver [11]): 16.28 % ID/g
Drug uptake (Heart [12]): 1.28 % ID/g
Drug uptake (Stomach [13]): 1.44 % ID/organ
Drug uptake (Spleen [14]): 2.57 % ID/g
Drug uptake (Brain [15]): 4.12 % ID/g
Drug uptake (Spleen [16]): 2.31 % ID/g
Drug uptake (Intestine [17]): 7.91 % ID/g
Drug uptake (Intestine [18]): 12.84 % ID/g
Drug uptake (Heart [19]): 1.67 % ID/g
Drug uptake (Liver [20]): 18.61 % ID/g
Drug uptake (Brain [21]): 1.19 % ID/g
Drug uptake (Kidney [22]): 3.85 % ID/g
Drug uptake (Heart [23]): 2.66 % ID/g
Drug uptake (Heart [24]): 4.87 % ID/g
Drug uptake (Blood [25]): 1.39 % ID/g
Drug uptake (Stomach [26]): 0.78 % ID/organ
Drug uptake (Intestine [27]): 21.48 % ID/g
Drug uptake (Brain [28]): 1.84 % ID/g
Drug uptake (Liver [29]): 25.28 % ID/g
Drug uptake (Spleen [30]): 1.76 % ID/g
Drug uptake (Blood [31]): 1.89 % ID/g
Drug uptake (Blood [32]): 1.5 % ID/g
Drug uptake (Kidney [33]): 5.21 % ID/g

Compound: CN(C)c1ccc(-c2cc(=O)c3cc([125I])ccc3o2)cc1
Drug uptake (Liver [1]): 12.4 % ID/g
Drug uptake (Intestine [2]): 2.24 % ID/g
Drug uptake (Stomach [3]): 1.06 % ID/organ
Drug uptake (Kidney [4]): 8.33 % ID/g
logD [5]: 2.69
Drug uptake (Brain [6]): 3.61 % ID/g
Drug uptake (Stomach [7]): 0.63 % ID/organ
Drug uptake (Spleen [8]): 1.18 % ID/g
Drug uptake (Kidney [9]): 2.32 % ID/g
Drug uptake (Blood [10]): 1.2 % ID/g
Drug uptake (Liver [11]): 15.41 % ID/g
Drug uptake (Heart [12]): 1.07 % ID/g
Drug uptake (Stomach [13]): 1.17 % ID/organ
Drug uptake (Spleen [14]): 2.72 % ID/g
Drug uptake (Brain [15]): 3.22 % ID/g
Drug uptake (Spleen [16]): 1.92 % ID/g
Drug uptake (Intestine [17]): 6.56 % ID/g
Drug uptake (Intestine [18]): 12.97 % ID/g
Drug uptake (Heart [19]): 1.69 % ID/g
Drug uptake (Liver [20]): 15.71 % ID/g
Drug uptake (Brain [21]): 0.99 % ID/g
Drug uptake (Kidney [22]): 3.4 % ID/g
Drug uptake (Heart [23]): 2.47 % ID/g
Drug uptake (Heart [24]): 5.63 % ID/g
Drug uptake (Blood [25]): 1.07 % ID/g
Drug uptake (Stomach [26]): 0.73 % ID/organ
Drug uptake (Intestine [27]): 18.64 % ID/g
Drug uptake (Brain [28]): 1.89 % ID/g
Drug uptake (Liver [29]): 21.85 % ID/g
Drug uptake (Spleen [30]): 1.58 % ID/g
Drug uptake (Blood [31]): 1.87 % ID/g
Drug uptake (Blood [32]): 1.15 % ID/g
Drug uptake (Kidney [33]): 4.31 % ID/g
